According to ChEMBL document CHEMBL3992529, “Total Syntheses and Biological Activities of Vinylamycin Analogues” (J Med Chem, 2017):
In brackets after ≈: the same amount, converted by molar mass. Counter-ions that a name gives are not always drawn. Activity calls are given as the source filed them. The calls are words filed in the database; no cut-off is given here.

Legend:
Staphylococcus aureus = assay: Antibacterial activity against Staphylococcus aureus measured after 24 hrs by turbidimetric based microdilution method; assay type: functional
Method in brief: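 S. aureus grown 18 h at 37 °C in MH broth, diluted 50-fold and regrown to OD600 0.8–1.0, then diluted ten-fold serially to about 1 × 10^4 CFU/mL. Compounds two-fold serially diluted, 64 to 0.0625 µg/mL. MIC read by visual turbidity after 24 h at 37 °C.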

[1] = Stability of the compound at -20 degreeC incubated for one month; assay type: physicochemical; conditions: 730.5 h
K562 [2] = assay: Cytotoxicity against human K562 cells measured after 72 hrs by MTT assay; assay type: functional, cell-based; conditions: K562, 72 h
K562 [3] = assay: Potency index, ratio of vinylamycin IC50 to compound IC50 for human K562 cells; assay type: functional
MCF7 [4] = assay: Cytotoxicity against human MCF7 cells incubated for 72 hrs under normoxic condition by MTT assay; assay type: functional, cell-based; conditions: MCF7, 72 h
Method in brief: (§1)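 MCF-7 cells seeded at 2 × 10^4 cells/100 µL in duplicate and preincubated 24 h. Serial dilutions added, then 72 h at 20% O2 (normoxia) or 1% O2 (hypoxia, modular chamber). Viability by MTT under normoxia. Values are mean ± SD of three independent experiments.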

MCF7 [5] = assay: Selectivity index, ratio of IC50 for human MCF7 cells under hypoxic condition to IC50 for human MCF7 cells under normoxic condition; assay type: functional
Method in brief: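 Index computed as IC50(hypoxia)/IC50(normoxia) in MCF-7 cells, each from a 72 h MTT assay at 1% or 20% O2.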

MCF7 [6] = assay: Cytotoxicity against human MCF7 cells incubated for 72 hrs under hypoxic condition by MTT assay; assay type: functional, cell-based; conditions: MCF7, 72 h; method in brief: as §1
Danio rerio = species: Danio rerio; assay: (§2) Toxicity in wild-type zebrafish AB assessed as mortality at 100 ug/ml; conditions: in vivo
Method in brief: (§3)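 Wild-type AB zebrafish were randomly allocated to wells, 30 fish per well, and exposed to the test agent at a range of concentrations.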

K562 [7] = assay: Cytotoxicity against CM-Dil-labeled human K562 cells xenografted in wild-type zebrafish AB assessed as cell growth inhibition at 5.6 ug/ml measured after 2 days by fluorescence microscopic method relative to control; assay type: functional
Method in brief: (§4)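 Wild-type AB zebrafish at 2 dpf yolk-injected with about 200 CM-DiI-labelled K562 cells, held at 35 °C to 3 dpf. Single waterborne dose in 0.1% DMSO aqueous solution, 30 fish per well. Then 2 days at 35 °C. 10 fish imaged by fluorescence microscopy and tumour-cell fluorescence intensity compared with vehicle control.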

[8] = Toxicity in wild-type zebrafish AB assessed as mortality at 20 ug/ml; parameters: species or system Danio rerio; conditions: in vivo; method in brief: as §3
[9] = Half life in Sprague-Dawley rat plasma at 1 mg/ml by HPLC analysis; assay type: ADME, cell-free
Method in brief: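 SD rat plasma diluted to 50% in water, prewarmed to 37 °C. 40 µL of a 1 mg/mL ACN stock added per 1 mL plasma. Samples taken at 0–1440 min, proteins precipitated with ACN containing internal standard, centrifuged. Supernatant quantified by C18 HPLC using the internal standard method.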

K562 [10] = assay: Cytotoxicity against CM-Dil-labeled human K562 cells xenografted in wild-type zebrafish AB assessed as cell growth inhibition at 50 ug/ml measured after 2 days by fluorescence microscopic method relative to control; assay type: functional; method in brief: as §4
[11] = Toxicity in wild-type zebrafish AB assessed as mortality at 50 ug/ml; parameters: species or system Danio rerio; conditions: in vivo; method in brief: as §3
K562 [12] = assay: Cytotoxicity against CM-Dil-labeled human K562 cells xenografted in wild-type zebrafish AB assessed as cell growth inhibition at 16.7 ug/ml measured after 2 days by fluorescence microscopic method relative to control; assay type: functional; method in brief: as §4
[13] = Toxicity in wild-type zebrafish AB assessed as mortality at 4 ug/ml; parameters: species or system Danio rerio; conditions: in vivo; method in brief: as §3
[14] = Toxicity in wild-type zebrafish AB assessed as mortality at 0.8 ug/ml; parameters: species or system Danio rerio; conditions: in vivo; method in brief: as §3
K562 [15] = assay: Induction of apoptosis in human K562 cells at 0.5 to 2 uM measured after 24 to 48 hrs by Annexin V-FITC/propidium iodide staining based flow cytometry; assay type: functional, cell-based
Method in brief: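 K562 cells seeded at 1 × 10^5 per well and treated 24 h and 48 h. Cells washed in PBS, resuspended in binding buffer, stained in the dark with annexin V-FITC and PI for 15 min, then analysed by flow cytometry within 1 h. Values are mean ± SD of three independent experiments.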

[16] = Stability of the compound at -20 degreeC incubated for 3 days; assay type: physicochemical; conditions: 72 h
[17] = as §2; parameters: species or system Danio rerio; conditions: AB wild-type, in vivo; method in brief: as §3

SMILES | Stability [1] | IC50 (K562 [2]) [µM] | IC50 (MCF7 [4]) [µM] | Ratio IC50 (MCF7 [5]) | IC50 (MCF7 [6]) [µM] | further results
O=C(O)c1cn(C2CC2)c2cc(N3CCNCC3)c(F)cc2c1=O [CIPROFLOXACIN] |  |  |  |  |  | MIC (Staphylococcus aureus): 0.5 µg/mL (≈ 1.51 µM)
C#CCCCC(=O)OCC[C@@H]1C(=O)NC(=C)/C=C/C(=O)N[C@H](C)C(=O)N[C@@H](C(C)C)C(=O)O[C@H]1[C@H](C)CCCCCC | Stable | 8 |  |  |  | 
C=C1/C=C/C(=O)N[C@H](C)C(=O)N[C@@H](C(C)C)C(=O)O[C@@H]([C@H](C)CCCCCC)[C@H](CCO[Si](c2ccccc2)(c2ccccc2)C(C)(C)C)C(=O)N1 | Stable | 0.64 | 6.26 | 1.09 | 6.81 | mortality (Danio rerio): Nd(Insoluble); growth inhibition (GI) (K562 [7]): 66%; MIC (Staphylococcus aureus): > 64 µg/mL; mortality at 20 ug/ml [8]: 0%; half-life at 1 mg/ml [9]: 14.3 h; growth inhibition (GI) (K562 [10]): 75%; mortality at 50 ug/ml [11]: 0%; growth inhibition (GI) (K562 [12]): 70%; mortality at 4 ug/ml [13]: 0%; mortality at 0.8 ug/ml [14]: 0%; Activity (K562 [15]): Active
C=C1/C=C/C(=O)N[C@@H](C)C(=O)N[C@H](C(C)C)C(=O)O[C@H]([C@@H](C)CCCCCC)[C@@H](CCO)C(=O)N1 |  | 4.86 | 12.3 | 0.74 | 9.17 | MIC (Staphylococcus aureus): 8 µg/mL (≈ 16.2 µM); half-life at 1 mg/ml [9]: 0.54 h; Stability [16]: Unstable
Cc1ccc(NC(=O)c2ccc(CN3CCN(C)CC3)cc2)cc1Nc1nccc(-c2cccnc2)n1 [IMATINIB MESYLATE] |  | 0.31 |  |  |  | 
Cc1ccc(NC(=O)c2ccc(CN3CCN(C)CC3)cc2)cc1Nc1nccc(-c2cccnc2)n1 [IMATINIB] |  |  |  |  |  | mortality at 100 ug/ml [17]: 100%; mortality at 20 ug/ml [8]: 0%; growth inhibition (GI) (K562 [10]): 71%; mortality at 50 ug/ml [11]: 0%; mortality at 4 ug/ml [13]: 0%; mortality at 0.8 ug/ml [14]: 0%
C=C1/C=C/C(=O)N[C@H](C)C(=O)N[C@@H](C(C)C)C(=O)O[C@@H]([C@H](C)CCCCCC)[C@H](CCOC(=O)CCCCCCCCCCCCCCCCC)C(=O)N1 | Stable | > 50 |  |  |  | 
CCCCCC[C@@H](C)[C@@H]1OC(=O)[C@H](C(C)C)NC(=O)[C@@H](C)NC(=O)/C=C/[C@H](CO)NC(=O)[C@H]1CCOCc1ccc(OC)cc1 | Stable | 21.4 |  |  |  | 
C=C1/C=C/C(=O)N(C)CC(=O)N[C@@H]([C@H](O)C(=O)OC)C(=O)O[C@@H]([C@H](C)CCCCCCCCCCCC(C)C)[C@H](C)C(=O)N1 |  |  | 0.32 | 0.38 | 0.12 | 
C=C1/C=C/C(=O)N[C@H](C)C(=O)N[C@@H](C(C)C)C(=O)O[C@@H]([C@H](C)CCCCCC)[C@H](CCOC(=O)CP(=O)(OCC)OCC)C(=O)N1 | Stable | 7.9 |  |  |  | 

Second part, led by results:

Stability [1] | SMILES | IC50 (K562 [2]) [µM] | IC50 (MCF7 [4]) [µM] | Ratio IC50 (MCF7 [5]) | IC50 (MCF7 [6]) [µM] | further results
Stable | C=C1/C=C/C(=O)N[C@@H](C)C(=O)N[C@H](C(C)C)C(=O)O[C@H]([C@@H](C)CCCCCC)[C@@H](CCO[Si](c2ccccc2)(c2ccccc2)C(C)(C)C)C(=O)N1 | 1.27 | 5.11 | 1.37 | 7.02 | Ratio IC50 (K562 [3]): 4
Stable | C=C1/C=C/C(=O)N[C@@H](C)C(=O)N[C@H](C(C)C)C(=O)O[C@@H]([C@H](C)CCCCCC)[C@H](CCOCc2ccc(OC)cc2)C(=O)N1 | 4.6 | 10.1 | 0.79 | 7.98 | 
Stable | C=C1/C=C/C(=O)NCC(=O)N[C@@H](C(C)C)C(=O)O[C@@H]([C@H](C)CCCCCC)[C@H](CCO[Si](c2ccccc2)(c2ccccc2)C(C)(C)C)C(=O)N1 | 2.31 | 3.49 | 1.34 | 4.69 | Ratio IC50 (K562 [3]): 2
Stable | C=C1/C=C/C(=O)N(C)CC(=O)N[C@@H](C(C)C)C(=O)O[C@@H]([C@H](C)CCCCCC)[C@H](CCO[Si](c2ccccc2)(c2ccccc2)C(C)(C)C)C(=O)N1 | 0.4 |  |  |  | MIC (Staphylococcus aureus): > 64 µg/mL; half-life at 1 mg/ml [9]: 20.1 h
Stable | C=C1/C=C/C(=O)NC(C)C(=O)NC(C(C)C)C(=O)O[C@@H]([C@H](C)CCCCCC)[C@H](CCOCc2ccccc2)C(=O)N1 (single isomer, unassigned) | 3.06 |  |  |  | 
